Assay [1] can be described thus: Antiproliferative activity against human CaEs17 cells assessed as growth inhibition by MTT assay. It counts as functional, cell-based. In a few lines: (§1)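 Cells treated in triplicate over a range of concentrations at 37 °C in humidified 5% CO2. At 72 h, MTT (5 mg/mL) was added for 4 h, followed by DMSO solubilisation and OD at 490 nm. IC50 is the concentration giving 50% growth inhibition, reported as mean ± S.D. of three independent experiments.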

In assay [2] the test system is K562. The experiment in a line: Antiproliferative activity against human K562 cells assessed as growth inhibition by MTT assay. It counts as functional, cell-based. In a few lines:
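K562 cells in log phase seeded at 5 × 10⁴ cells/mL and treated in triplicate across a 0.39–100 range. Cultures were kept at 37 °C in humidified 5% CO2. At 72 h, MTT (5 mg/mL) was added for 4 h, formazan was dissolved in DMSO, and OD was read at 490 nm. IC50 is the concentration giving 50% growth inhibition, reported as mean ± S.D. of three independent experiments.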
On the technique in general: Tetrazolium assays rely on reduction of a dye to a coloured formazan, in cell work by metabolically active cells.

Assay [3] relates to Bel-7402. Briefly: Antiproliferative activity against human Bel7402 cells assessed as growth inhibition by MTT assay. It counts as functional, cell-based. The method, boiled down:
as §1

Assay [4] concerns MGC-803. The experiment in a line: Antiproliferative activity against human MGC803 cells assessed as growth inhibition by MTT assay. It counts as functional, cell-based. In a few lines:
as §1

Assay [5] concerns the target Glutathione S-transferase P (Homo sapiens) (UniProt P09211). Briefly: Inhibition of glutathione S-transferase pi in human Bel7402 cell lysates at 40 uM using CDNB and GSH as substrates by spectrophotometry. The conditions noted are these: Bel-7402.
Assay [6] relates to Bel-7402. The experiment in a line: Induction of apoptosis in human Bel7402 cells assessed as viable cells level at 0.6 uM incubated for 3 days by Annexin-V and propidium iodide double staining based flow cytometry (reference value: 92.6%). The assay is classed as functional. (In general: A flow cytometer gives signals particle by particle.)
The subject of assay [7] is Bel-7402. Briefly: Induction of cell cycle arrest in human Bel7402 cells assessed as accumulation at G1 phase at 0.8 uM incubated for 48 hrs by propidium iodide staining based flow cytometry (reference value: 63.86%). It counts as functional. In a few lines:
(§2)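 Bel-7402 seeded at 5.0 × 10³ cells/well and grown 24 h at 37 °C. Exponentially growing cells were treated for 48 h, alongside untreated and DMSO-solvent controls. Cells were then centrifuged, fixed overnight in 70% ethanol at 4 °C, and analysed by flow cytometry for phase distribution.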

For assay [8], the system named is K562. Briefly: Potency index, ratio of IC50 for oridonin to IC50 for test compound against human K562 cells. It counts as functional.
The test system of assay [9] is Bel-7402. Briefly: Induction of apoptosis in human Bel7402 cells assessed as necrotic cells level at 1 uM incubated for 3 days by Annexin-V and propidium iodide double staining based flow cytometry (reference value: 0.5%). It counts as functional.
Assay [10] concerns Bel-7402. Briefly: Induction of apoptosis in human Bel7402 cells assessed as viable cells level at 0.8 uM incubated for 3 days by Annexin-V and propidium iodide double staining based flow cytometry (reference value: 92.6%). The assay is classed as functional.
The subject of assay [11] is Bel-7402. Briefly: Induction of apoptosis in human Bel7402 cells assessed as viable cells level at 1 uM incubated for 3 days by Annexin-V and propidium iodide double staining based flow cytometry (reference value: 92.6%). The assay is classed as functional.
Assay [12] has as its system Bel-7402. Briefly: Induction of cell cycle arrest in human Bel7402 cells assessed as accumulation at G1 phase at 1 uM incubated for 48 hrs by propidium iodide staining based flow cytometry (reference value: 63.86%). The assay is classed as functional. The method, boiled down: as §2
For assay [13], the system named is Bel-7402. The experiment in a line: Induction of cell cycle arrest in human Bel7402 cells assessed as accumulation at S phase at 0.6 uM incubated for 48 hrs by propidium iodide staining based flow cytometry (reference value: 31.89%). The assay is classed as functional. The method, boiled down:
as §2

Assay [14] relates to Bel-7402. Briefly: Induction of cell cycle arrest in human Bel7402 cells assessed as accumulation at S phase at 1 uM incubated for 48 hrs by propidium iodide staining based flow cytometry (reference value: 31.89%). The assay is classed as functional. The method, boiled down:
as §2

The subject of assay [15] is Bel-7402. Briefly: Potency index, ratio of IC50 for oridonin to IC50 for test compound against human Bel7402 cells. It counts as functional.
Assay [16] has as its system Bel-7402. The experiment in a line: Induction of cell cycle arrest in human Bel7402 cells assessed as accumulation at S phase at 0.8 uM incubated for 48 hrs by propidium iodide staining based flow cytometry (reference value: 31.89%). It counts as functional. In a few lines:
as §2

Assay [17] has as its system Bel-7402. The experiment in a line: Induction of cell cycle arrest in human Bel7402 cells assessed as accumulation at G2/M phase at 0.8 uM incubated for 48 hrs by propidium iodide staining based flow cytometry (reference value: 4.75%). It counts as functional. In a few lines:
as §2

The subject of assay [18] is Bel-7402. Briefly: Induction of apoptosis in human Bel7402 cells assessed as early apoptotic cells level at 0.8 uM incubated for 3 days by Annexin-V and propidium iodide double staining based flow cytometry (reference value: 4.5%). The assay is classed as functional.
Assay [19] concerns Bel-7402. Briefly: Induction of apoptosis in human Bel7402 cells assessed as early apoptotic cells level at 1 uM incubated for 3 days by Annexin-V and propidium iodide double staining based flow cytometry (reference value: 4.5%). The assay is classed as functional.
The subject of assay [20] is Bel-7402. Briefly: Induction of apoptosis in human Bel7402 cells assessed as late apoptotic cells level at 0.6 uM incubated for 3 days by Annexin-V and propidium iodide double staining based flow cytometry (reference value: 2.4%). The assay is classed as functional.
For assay [21], the system named is Bel-7402. The experiment in a line: Induction of apoptosis in human Bel7402 cells assessed as late apoptotic cells level at 1 uM incubated for 3 days by Annexin-V and propidium iodide double staining based flow cytometry (reference value: 2.4%). The assay is classed as functional.
For assay [22], the system named is Bel-7402. The experiment in a line: Induction of apoptosis in human Bel7402 cells assessed as necrotic cells level at 0.8 uM incubated for 3 days by Annexin-V and propidium iodide double staining based flow cytometry (reference value: 0.5%). The assay is classed as functional.
Assay [23] deals with Bel-7402. Briefly: Induction of apoptosis in human Bel7402 cells assessed as necrotic cells level at 0.6 uM incubated for 3 days by Annexin-V and propidium iodide double staining based flow cytometry (reference value: 0.5%). The assay is classed as functional.
Assay [24] deals with Bel-7402. Briefly: Induction of apoptosis in human Bel7402 cells assessed as early apoptotic cells level at 0.6 uM incubated for 3 days by Annexin-V and propidium iodide double staining based flow cytometry (reference value: 4.5%). The assay is classed as functional.
Assay [25] concerns Bel-7402. The experiment in a line: Induction of cell cycle arrest in human Bel7402 cells assessed as accumulation at G2/M phase at 0.6 uM incubated for 48 hrs by propidium iodide staining based flow cytometry (reference value: 4.75%). The assay is classed as functional. In a few lines:
as §2

The test system of assay [26] is Bel-7402. The experiment in a line: Induction of apoptosis in human Bel7402 cells assessed as late apoptotic cells level at 0.8 uM incubated for 3 days by Annexin-V and propidium iodide double staining based flow cytometry (reference value: 2.4%). The assay is classed as functional.
Assay [27] relates to Bel-7402. Briefly: Induction of cell cycle arrest in human Bel7402 cells assessed as accumulation at G2/M phase at 1 uM incubated for 48 hrs by propidium iodide staining based flow cytometry (reference value: 4.75%). The assay is classed as functional. In a few lines:
as §2

Assay [28] relates to Bel-7402. Briefly: Induction of cell cycle arrest in human Bel7402 cells assessed as accumulation at G1 phase at 0.6 uM incubated for 48 hrs by propidium iodide staining based flow cytometry (reference value: 63.86%). It counts as functional. In a few lines: as §2
Assay [29] in a line: Potency index, ratio of IC50 for oridonin to IC50 for test compound against human CaEs17 cells. The assay is classed as functional.
Assay [30] deals with MGC-803. Briefly: Potency index, ratio of IC50 for oridonin to IC50 for test compound against human MGC803 cells. The assay is classed as functional.

The structures appear in SMILES notation.

Chain of Glutathione S-transferase P (Homo sapiens) (P09211 2-210 limits assumed): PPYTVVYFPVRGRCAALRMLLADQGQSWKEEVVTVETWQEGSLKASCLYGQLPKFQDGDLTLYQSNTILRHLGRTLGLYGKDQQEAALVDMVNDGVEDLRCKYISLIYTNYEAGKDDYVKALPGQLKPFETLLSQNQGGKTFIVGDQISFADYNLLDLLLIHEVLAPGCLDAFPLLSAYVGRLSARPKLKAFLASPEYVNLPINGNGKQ

With `CC(=O)O[C@H]1C(=O)[C@@]2(C)[C@H]([C@H](OC(=O)c3ccccc3)[C@]3(O)C[C@H](OC(=O)[C@H](O)[C@@H](NC(=O)c4ccccc4)c4ccccc4)C(C)=C1C3(C)C)[C@]1(OC(C)=O)CO[C@@H]1C[C@@H]2O` [PACLITAXEL], the IC50 – broadly, the concentration needed to halve the response being measured – in [1] turned out to be 430 nM.

For the molecule `C=C1C(=O)[C@@]23C(=O)OC[C@]4([C@@H](OC(C)=O)CCC(C)(C)[C@H]4C=O)[C@@H]2CC[C@H]1[C@H]3OC(=O)c1ccc([N+](=O)[O-])cc1`, the IC50 in assay [1] stood at 1600 nM; in assay [2], 1140 nM; in [3], 1740 nM; in assay [4] it was 1980 nM.

For the molecule `C=C1C(=O)[C@@]23C(=O)OC[C@]4([C@@H](OC(C)=O)CCC(C)(C)[C@H]4C=O)[C@@H]2CC[C@H]1[C@H]3OC(C)=O`, the IC50 in [1] turned out to be 2800 nM; in assay [2] it was 1740 nM; in assay [3] it was 3960 nM; in [4], 3470 nM. In [5], the inhibition (in general, the relative decrease from the control value, in per cent) came out at 7.08%.

Regarding `C=C1C(=O)[C@@]23C(=O)OC[C@]4([C@@H](OC(C)=O)CCC(C)(C)[C@H]4C=O)[C@@H]2CC[C@H]1[C@H]3OC(=O)CCCC`, the IC50 amounted to 2850 nM in assay [1], 1560 nM in assay [2], 3640 nM in [3] and 2490 nM in [4].

`C=C1C(=O)[C@@]23C(=O)OC[C@]4([C@@H](OC(C)=O)CCC(C)(C)[C@H]4C=O)[C@@H]2CC[C@H]1[C@H]3OC(=O)c1ccccc1Cl`: the Activity in assay [6] worked out at 87.2%; in assay [7] it was 41.69%; in assay [9] it was 0.6%; in assay [10], 80.9%; in [11] it was 66%; in assay [12], 7.84%. The Activity in [13] was determined as 20.73%; in assay [14], 0%; in assay [16] it was 5.28%; in assay [17], 53.3%; in assay [18], 9.6%; in assay [19], 21%. The Activity in [20] stood at 3.8%; in assay [21], 12.4%; in assay [22], 0.3%; in assay [23], 0.1%; in assay [24] it was 8.8%; in [25] it was 23.2%. In addition, the Activity is reported as 9.3% in assay [26], 92.16% in [27] and 56.07% in [28]. Also, the “Ratio IC50” value amounted to 12 in [8], 5 in assay [15], 18 in assay [29] and 4 in assay [30]. Further, the IC50 in assay [1] worked out at 600 nM; in assay [2] it was 390 nM; in assay [3] it was 1390 nM; in assay [4], 1280 nM. For the same molecule, in [5], the inhibition came to 0%.

Take `C=C1C(=O)[C@@]23C(=O)OC[C@]4([C@@H](OC(C)=O)CCC(C)(C)[C@H]4C=O)[C@@H]2CC[C@H]1[C@H]3OC(=O)CC`: the IC50 came out at 2770 nM in assay [1], 1500 nM in assay [2], 3780 nM in [3] and 3220 nM in [4].

Take `C=C1C(=O)[C@@]23C(=O)OC[C@]4([C@@H](OC(C)=O)CCC(C)(C)[C@H]4C=O)[C@@H]2CC[C@H]1[C@H]3OC(=O)c1ccc(C(F)(F)F)cc1`: the IC50 in assay [1] amounted to 9160 nM; in assay [2], 3150 nM; in assay [3], 5090 nM; in assay [4], 5540 nM.

As to `C=C1C(=O)[C@@]23C(=O)OC[C@]4([C@@H](OC(C)=O)CCC(C)(C)[C@H]4C=O)[C@@H]2CC[C@H]1[C@H]3OC(=O)c1ccc(Cl)cc1`, the half-maximal inhibitory concentration (IC50) in assay [1] is 1250 nM; in assay [2], 870 nM; in assay [3] it was 1510 nM; in [4] it was 1730 nM.

As to `C=C1C(=O)[C@@]23C(=O)OC[C@]4([C@@H](OC(C)=O)CCC(C)(C)[C@H]4C=O)[C@@H]2CC[C@H]1[C@H]3OC(=O)c1ccc(C)cc1`, the half-maximal inhibitory concentration (IC50) was 1830 nM in [1], 1310 nM in assay [2], 2090 nM in assay [3] and 1900 nM in assay [4].

For `C=C1C(=O)[C@@]23C(=O)OC[C@]4([C@@H](OC(C)=O)CCC(C)(C)[C@H]4C=O)[C@@H]2CC[C@H]1[C@H]3OC(=O)c1ccccc1`, the IC50 in [1] was determined as 1990 nM; in assay [2], 1400 nM; in assay [3] it was 3050 nM; in assay [4], 2180 nM.

Turning to `C=C1C(=O)[C@@]23C(=O)OC[C@]4([C@@H](OC(C)=O)CCC(C)(C)[C@H]4C=O)[C@@H]2CC[C@H]1[C@H]3OC(=O)c1ccc(OC)cc1`, the half-maximal inhibitory concentration (IC50) in [1] turned out to be 1960 nM; in assay [2], 1920 nM; in assay [3], 2470 nM; in [4] it was 2530 nM.
